PMC7332640 (Acta Pharmaceutica Sinica. B, 2019)

Experiments:
[1] = In vitro phosphorylation of compounds in rat whole blood; type: in vitro ADME; details: for Vmax (phosphorylation): 37 °C, 60 min, 1–100 μmol/L; for Km: read-out: Km (phosphorylation), 37 °C, 60 min, 1–100 μmol/L
Procedure, shortened: (§1)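 Test compound was spiked directly into fresh whole blood at eight levels from 1 to 100 and incubated at 37 °C for 60 min. Reactions were quenched with ice-cold acetonitrile, vortexed and centrifuged. The supernatant was analysed by LC-MS/MS for phosphate formation. Km and Vmax were obtained by nonlinear fitting to the Michaelis–Menten equation.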

[2] = In vitro phosphorylation of compounds in human whole blood; type: in vitro ADME; details: for Vmax (phosphorylation): 37 °C, 60 min, 1–100 μmol/L; for Km: read-out: Km (phosphorylation), 37 °C, 60 min, 1–100 μmol/L
Procedure, shortened: as §1

[3] = type: in vivo; details: Sprague–Dawley rats, oral 3 mg/kg
Procedure, shortened: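 Male Sprague–Dawley rats, three per group, were fasted 12 h, dosed orally at 3 mg/kg in 0.5% hydroxypropyl methylcellulose, and fed 4 h postdose. Heparinized orbital blood was taken from 0.08 to 48 h, including 6 h, and protein-precipitated with acetonitrile. Parent and phosphorylated drug were quantified by positive-ESI MRM LC-MS/MS on a C18 column with a formic acid water/methanol gradient.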

CCc1nc(-c2ccc(-c3ccc(CC[C@@H](N)CO)cc3)cc2)co1.Cl [Compound 24, (R)-2-Amino-4-(4′-(2-ethyloxazol-4-yl)-[1,1′-biphenyl]-4-yl)butan-1-ol hydrochloride]
CLint (phosphorylation) [1]: 0.015 µL/min | Vmax (phosphorylation) [1]: 1.9 ± 0.3 pmol/min | Km [1]: 128 ± 23.4 µM | CLint (phosphorylation) [2]: 0.006 µL/min | Vmax (phosphorylation) [2]: 0.24 ± 0.05 pmol/min | Km [2]: 40.2 ± 7.3 µM | phosphorylation level at 6 h after dosing [3]: 89%

CCCCCCCCc1ccc(CCC(N)(CO)CO)cc1 [FTY720, fingolimod, reference compound]
CLint (phosphorylation) [1]: 0.930 µL/min | Vmax (phosphorylation) [1]: 63.4 ± 10.2 pmol/min | Km [1]: 68.2 ± 11.2 µM | CLint (phosphorylation) [2]: 0.013 µL/min | Vmax (phosphorylation) [2]: 0.33 ± 0.05 pmol/min | Km [2]: 25.7 ± 4.2 µM | phosphorylation level at 6 h after dosing [3]: 80%

CCCCCCCCc1ccc(CC[C@@](C)(N)CO)cc1.Cl [Compound 21, (R)-2-Amino-2-methyl-4-(4-octylphenyl)butan-1-ol hydrochloride]
CLint (phosphorylation) [1]: 1.545 µL/min | Vmax (phosphorylation) [1]: 221 ± 36.8 pmol/min | Km [1]: 143 ± 25.4 µM | CLint (phosphorylation) [2]: 0.295 µL/min | Vmax (phosphorylation) [2]: 3.36 ± 0.62 pmol/min | Km [2]: 11.4 ± 1.9 µM | phosphorylation level at 6 h after dosing [3]: 95%

CCc1nc(-c2ccc(-c3ccc(CC[C@@](C)(N)CO)cc3)cc2)co1.Cl [Compound 23, (R)-2-Amino-4-(4′-(2-ethyloxazol-4-yl)-[1,1′-biphenyl]-4-yl)-2-methylbutan-1-ol hydrochloride]
CLint (phosphorylation) [1]: 0.505 µL/min | Vmax (phosphorylation) [1]: 65.2 ± 8.2 pmol/min | Km [1]: 129 ± 15.6 µM | CLint (phosphorylation) [2]: 0.012 µL/min | Vmax (phosphorylation) [2]: 0.87 ± 0.09 pmol/min | Km [2]: 65.5 ± 8.3 µM | phosphorylation level at 6 h after dosing [3]: 94%

CCCCCCCCc1ccc(CC[C@@H](N)CO)cc1.Cl [Compound 22, (R)-2-Amino-4-(4-octylphenyl)butan-1-ol hydrochloride]
CLint (phosphorylation) [1]: 3.121 µL/min | Vmax (phosphorylation) [1]: 28.4 ± 4.5 pmol/min | Km [1]: 9.1 ± 1.8 µM | CLint (phosphorylation) [2]: 0.021 µL/min | Vmax (phosphorylation) [2]: 1.24 ± 0.31 pmol/min | Km [2]: 58.2 ± 10.6 µM | phosphorylation level at 6 h after dosing [3]: 69%
